Experimental data: ChEMBL document CHEMBL1138778, “Effects of altering the electronics of 2-methoxyestradiol on cell proliferation, on cytotoxicity in human cancer cell cultures, and on tubulin polymerization” (J Med Chem, 2004)

Key:
MDA-MB-231 = assay: Inhibitory concentration against growth of MDA-MB-231 cancer cell line; type: functional, cell-based; settings: Homo sapiens
In short: (§1)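 MDA-MB-231 cells in DMEM/F12 (1:1) with 10% FBS, seeded at 1000 cells/well and attached overnight. Cells were exposed to compound for 48 h. Proliferation was read by BrdU-incorporation colorimetric ELISA or by cell counting, in triplicate, with experiments repeated at least twice.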

HUVEC = assay: Inhibitory concentration against growth of HUVEC […] cell line; type: functional, cell-based; settings: Homo sapiens
In short: as §1, with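 “HUVEC, used up to five passages” for “MDA-MB-231 cells”, “EGM” for “DMEM/F12 (1:1)”, “bovine brain extract and antibiotic-antimycotic,” for “10% FBS,”, “3000” for “1000”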

UACC-62 = assay: Growth inhibitory concentration against human melanoma UACC-62 cancer cell line; type: functional
In short: (§2)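 Human cancer cell line antiproliferative screen, compounds tested over 10^-4 to 10^-8 M. GI50 is the concentration giving 50% growth inhibition of the individual cell line. GI50 values outside the tested range were set to the range limits (10^-8 or 10^-4 M) when averaging across all lines tested to give the mean graph midpoint.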

OVCAR-3 = assay: Growth inhibitory concentration against human ovarian OVCAR-3 cancer cell line; type: functional; in short: as §2
DU-145 = assay: Growth inhibitory concentration against human prostate DU-145 cancer cell line; type: functional
In short: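 Human cancer cell line screen across 10^-4 to 10^-8 M compound. GI50 is the concentration giving 50% growth inhibition of the individual cell line. GI50 values below or above the tested range were taken as 10^-8 M or 10^-4 M.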

HCT-116 = assay: Growth inhibitory concentration against human colon cancer HCT116 cell line; type: functional
In short: (§3)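 Screen over 10^-4 to 10^-8 M in a human cancer cell line panel. GI50 is the concentration giving 50% growth inhibition of the individual cell line.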

SN12C = assay: Growth inhibitory concentration against human renal SN12C cancer cell line; type: functional; in short: as §2
SF-539 = assay: Growth inhibitory concentration against human CNS SF-539 cancer cell line; type: functional; in short: as §2
Tubulin beta chain = Tubulin beta chain (Bos taurus, UniProt Q6B856); assay: Inhibitory concentration against bovine brain tubulin polymerization; type: functional
Tubulin beta chain, sequence (Q6B856 whole entry): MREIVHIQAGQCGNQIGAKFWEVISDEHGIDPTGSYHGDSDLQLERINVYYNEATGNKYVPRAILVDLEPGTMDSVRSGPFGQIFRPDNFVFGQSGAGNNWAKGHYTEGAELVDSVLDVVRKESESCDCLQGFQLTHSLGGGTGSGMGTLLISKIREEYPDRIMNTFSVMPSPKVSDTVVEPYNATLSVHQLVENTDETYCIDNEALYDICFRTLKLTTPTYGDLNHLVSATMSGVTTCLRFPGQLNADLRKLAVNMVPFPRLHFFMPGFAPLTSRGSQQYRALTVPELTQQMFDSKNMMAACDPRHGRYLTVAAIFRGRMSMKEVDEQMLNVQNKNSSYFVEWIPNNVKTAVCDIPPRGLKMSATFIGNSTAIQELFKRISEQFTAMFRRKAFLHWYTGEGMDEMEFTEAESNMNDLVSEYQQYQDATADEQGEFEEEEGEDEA
In short: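 Bovine brain tubulin, 1.2 mg/mL (12 μM), was preincubated with a range of compound concentrations and then chilled on ice. GTP was added and assembly followed by turbidity at 350 nm for 20 min at 26 °C. IC50 is the concentration halving assembly at 20 min, from at least two independent assays.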

[1] = Growth inhibitory concentration against human cancer cell line; type: functional; settings: Cancer cell lines
In short: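 NCI human cancer cell line antiproliferative screen, tested over 10^-4 to 10^-8 M. GI50 is the concentration giving 50% growth inhibition of each cell line. The mean graph midpoint is the average GI50 across all lines tested, with values outside the range set to 10^-8 or 10^-4 M.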

MDA-MB-435 = assay: Growth inhibitory concentration against human breast MDA-MB-435 cancer cell line; type: functional; in short: as §2
HOP-62 = assay: Growth inhibitory concentration against human lung cancer HOP-62 cell line; type: functional; in short: as §3

Compound	IC50 (MDA-MB-231) [nM]	IC50 (HUVEC) [nM]	GI50 (UACC-62) [nM]	GI50 (OVCAR-3) [nM]	GI50 (DU-145) [nM]	GI50 (HCT-116) [nM]	GI50 (SN12C) [nM]	GI50 (SF-539) [nM]	IC50 (Tubulin beta chain) [nM]	GI50 [1] [nM]	GI50 (MDA-MB-435) [nM]	GI50 (HOP-62) [nM]
C/C=C/c1cc2c(cc1O)CC[C@@H]1[C@@H]2CC[C@]2(C)[C@@H](O)CC[C@@H]12	650	590	–	–	–	–	–	–	–	–	–	–
COc1cc2c(cc1O)CC[C@@H]1[C@@H]2CC[C@]2(C)[C@@H](O)CC[C@@H]12 [2-METHOXYESTRADIOL]	–	–	360	210	1800	470	950	320	5300	1300	80	700
